Holding throughout (type): functional
Assay [1] relates to Abutilon theophrasti. The experiment in a line: Post-emergence herbicidal activity against Abutilon theophrasti (velvetleaf) assessed as growth inhibition at 75 g.a.i./ha applied at two-leaf stage measured after 15 days. The note with it: 360 h, read-out: GI. In outline: (§1)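 Pot-grown weeds sown 5 mm deep in greenhouse clay soil (pH 6.5, 1.7% organic matter, CEC 12.9 cmol/kg) at 22-25 °C. Stock diluted with water and sprayed post-emergence: dicots at 2-leaf stage, monocots at 1-leaf stage. Untreated and DMF solvent controls were included. % growth inhibition was scored visually versus untreated controls after 15 days. Triplicates averaged.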

Assay [2] has as its system Setaria viridis. The experiment in a line: Pre-emergence herbicidal activity against Setaria viridis (green foxtail) assessed as growth inhibition at 75 g.a.i./ha applied 24 hr after seeds were sown measured after 15 days. The conditions noted are these: read-out: GI. Put shortly: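 Preliminary pre-emergence screen at a single rate of 75 g a.i./ha. Stock diluted with water and sprayed on greenhouse pots 24 h after seeds were sown 5 mm deep in clay soil (pH 6.5, 1.7% organic matter); grown at 22-25 °C. Untreated and DMF solvent controls included; triplicate. Visual % growth inhibition vs untreated after 15 days, averaged and banded (>80% top band).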

Assay [3] has as its system Echinochloa crus-galli. The experiment in a line: Pre-emergence herbicidal activity against Echinochloa crus-galli (barnyard grass) assessed as growth inhibition at 75 g.a.i./ha applied 24 hr after seeds were sown measured after 15 days. The conditions noted are these: read-out: GI. Put shortly:
(§2)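 Weeds sown 5 mm deep in pots of greenhouse clay soil (pH 6.5, 37.5% clay, CEC 12.9 cmol/kg) and grown at 22-25 °C. Water-diluted formulation was applied pre-emergence 24 h after sowing. Untreated and DMF solvent controls were included. Growth inhibition was visually rated in % against untreated controls after 15 days, as the mean of triplicates.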

In assay [4] the test system is Digitaria sanguinalis. The experiment in a line: Pre-emergence herbicidal activity against Digitaria sanguinalis (hairy crabgrass) assessed as growth inhibition at 75 g.a.i./ha applied 24 hr after seeds were sown measured after 15 days. The conditions noted are these: read-out: GI. In outline: as §2
The test system of assay [5] is Amaranthus. The experiment in a line: Pre-emergence herbicidal activity against Amaranthus ascendens assessed as growth inhibition at 75 g.a.i./ha applied 24 hr after seeds were sown measured after 15 days. The note with it: read-out: GI. Put shortly: as §2
Assay [6] concerns Chenopodium album. The experiment in a line: Pre-emergence herbicidal activity against Chenopodium album assessed as growth inhibition at 75 g.a.i./ha applied 24 hr after seeds were sown measured after 15 days. The conditions noted are these: read-out: GI. In outline: as §2
Assay [7] relates to Abutilon theophrasti. The experiment in a line: Pre-emergence herbicidal activity against Abutilon theophrasti (velvetleaf) assessed as growth inhibition at 75 g.a.i./ha applied 24 hr after seeds were sown measured after 15 days. The conditions noted are these: read-out: GI. In outline:
as §2

Assay [8] concerns Setaria viridis. The experiment in a line: Post-emergence herbicidal activity against Setaria viridis (green foxtail) assessed as growth inhibition at 75 g.a.i./ha applied at one-leaf stage measured after 15 days. The conditions noted are these: 360 h, read-out: GI. In outline: as §1
Assay [9] has as its system Echinochloa crus-galli. The experiment in a line: Post-emergence herbicidal activity against Echinochloa crus-galli (barnyard grass) assessed as growth inhibition at 75 g.a.i./ha applied at one-leaf stage measured after 15 days. The note with it: 360 h, read-out: GI. In outline: as §1
Assay [10] relates to Amaranthus. The experiment in a line: Post-emergence herbicidal activity against Amaranthus ascendens assessed as growth inhibition at 75 g.a.i./ha applied at two-leaf stage measured after 15 days. The note with it: 360 h, read-out: GI. In outline:
as §1

In assay [11] the test system is Digitaria sanguinalis. The experiment in a line: Post-emergence herbicidal activity against Digitaria sanguinalis (hairy crabgrass) assessed as growth inhibition at 75 g.a.i./ha applied at one-leaf stage measured after 15 days. The conditions noted are these: 360 h, read-out: GI. Put shortly:
as §1

In assay [12] the test system is Chenopodium album. The experiment in a line: Post-emergence herbicidal activity against Chenopodium album assessed as growth inhibition at 75 g.a.i./ha applied at two-leaf stage measured after 15 days. The conditions noted are these: 360 h, read-out: GI. In outline: as §1

Take `COC(=O)CN1C(=O)COc2cc(F)c(N3C(=O)c4ccccc4C3=O)cc21`: the inhibition of growth at 75 g/ha in the assay on Abutilon theophrasti [1] was more than 80%; in the assay with Setaria viridis [2], less than 50%; with Echinochloa crus-galli [3], less than 50%; in the assay with Digitaria sanguinalis [4], less than 50%; with Amaranthus [5] it was 50%; in the assay with Chenopodium album [6], 50%. Further, the inhibition of growth at 75 g/ha with Abutilon theophrasti [7] was 50%; in the assay with Setaria viridis [8], less than 50%; with Echinochloa crus-galli [9] it was less than 50%; in the assay with Amaranthus [10] it was more than 80%; with Digitaria sanguinalis [11], less than 50%; in the assay with Chenopodium album [12], more than 80%.

Turning to `CCOC(=O)CN1C(=O)COc2cc(F)c(N3C(=O)c4ccccc4C3=O)cc21`, the inhibition of growth at 75 g/ha in the assay on Abutilon theophrasti [1] was more than 80%; in the assay with Setaria viridis [2], less than 50%; with Echinochloa crus-galli [3], less than 50%; with Digitaria sanguinalis [4], less than 50%; in the assay with Amaranthus [5] it was 50%; in the assay on Chenopodium album [6], 50%. Further, the inhibition of growth at 75 g/ha is 50% with Abutilon theophrasti [7]; less than 50% in the assay with Setaria viridis [8]; less than 50% in the assay with Echinochloa crus-galli [9]; more than 80% in the assay on Amaranthus [10]; less than 50% in the assay on Digitaria sanguinalis [11]; more than 80% with Chenopodium album [12].

For `COC(=O)C(C)N1C(=O)COc2cc(F)c(N3C(=O)c4ccccc4C3=O)cc21` (configuration not stated), the inhibition of growth at 75 g/ha with Abutilon theophrasti [1] is more than 80%; in the assay on Setaria viridis [2], less than 50%; in the assay with Echinochloa crus-galli [3], less than 50%; in the assay with Digitaria sanguinalis [4] it was less than 50%; in the assay with Amaranthus [5], less than 50%; in the assay with Chenopodium album [6] it was less than 50%. Besides, the inhibition of growth at 75 g/ha was less than 50% in the assay with Abutilon theophrasti [7]; 50% with Setaria viridis [8]; 50% in the assay with Echinochloa crus-galli [9]; more than 80% in the assay on Amaranthus [10]; 50% in the assay with Digitaria sanguinalis [11]; more than 80% with Chenopodium album [12].

Turning to `CCOC(=O)CN1C(=O)COc2cc(F)c(N3C(=O)c4cc(Cl)c(Cl)cc4C3=O)cc21`, the inhibition of growth at 75 g/ha with Abutilon theophrasti [1] is 50%; in the assay with Setaria viridis [2] it was less than 50%; in the assay with Echinochloa crus-galli [3], less than 50%; with Digitaria sanguinalis [4] it was less than 50%; in the assay with Amaranthus [5], less than 50%; in the assay with Chenopodium album [6], less than 50%. Moreover, the inhibition of growth at 75 g/ha in the assay on Abutilon theophrasti [7] is less than 50%; in the assay with Setaria viridis [8] it was less than 50%; in the assay with Echinochloa crus-galli [9], less than 50%; in the assay with Amaranthus [10] it was 50%; in the assay on Digitaria sanguinalis [11] it was less than 50%; in the assay with Chenopodium album [12], 50%.

With `CCOC(=O)C(C)N1C(=O)COc2cc(F)c(N3C(=O)c4ccc([N+](=O)[O-])cc4C3=O)cc21` (configuration not stated), the inhibition of growth at 75 g/ha in the assay with Abutilon theophrasti [1] is less than 50%; in the assay on Setaria viridis [2] it was less than 50%; with Echinochloa crus-galli [3], less than 50%; in the assay on Digitaria sanguinalis [4], less than 50%; in the assay on Amaranthus [5], less than 50%; in the assay on Chenopodium album [6] it was 50%. In addition, the inhibition of growth at 75 g/ha in the assay on Abutilon theophrasti [7], with Setaria viridis [8], in the assay with Echinochloa crus-galli [9], in the assay on Amaranthus [10], in the assay with Digitaria sanguinalis [11] and in the assay with Chenopodium album [12] was less than 50% throughout.

Turning to `CCOC(=O)C(C)N1C(=O)COc2cc(F)c(N3C(=O)c4cc(Cl)c(Cl)cc4C3=O)cc21` (configuration not stated), the inhibition of growth at 75 g/ha with Abutilon theophrasti [1], with Setaria viridis [2], in the assay on Echinochloa crus-galli [3], in the assay on Digitaria sanguinalis [4], in the assay on Amaranthus [5] and with Chenopodium album [6] was less than 50% in each case. The inhibition of growth at 75 g/ha in the assay with Abutilon theophrasti [7] is less than 50%; in the assay on Setaria viridis [8], less than 50%; in the assay with Echinochloa crus-galli [9], less than 50%; in the assay on Amaranthus [10], less than 50%; with Digitaria sanguinalis [11], less than 50%; with Chenopodium album [12], 50%.

These data come from ChEMBL document CHEMBL3045743, “Synthesis and herbicidal activity of isoindoline-1,3-dione substituted benzoxazinone derivatives containing a carboxylic ester group” (J Agric Food Chem, 2009).
